ChEMBL document CHEMBL4602675, “The Marine Natural Product Manzamine A Inhibits Cervical Cancer by Targeting the SIX1 Protein” (J Nat Prod, 2020)
The source made the active and inactive calls. No cut-off for these calls is given here.

Assays:
[1] = test system: SiHa; experiment: Antiproliferative activity against human SiHa cells assessed as reduction in cell viability after 24 hrs by CellTiter-Glo assay; assay type: functional, cell-based
Procedure, shortened: (§1)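 ATP-based luminescent viability readout. Cells were grown in DMEM with 10% FBS, 2 mM L-glutamine and penicillin-streptomycin at 37 °C, 5% CO2. 2 × 10^4 cells/well were seeded, then exposed the next day to 0–40 μM for 24, 48 or 72 h. % viability = 100 × treated/control. IC50 was fitted from a sigmoid dose-response curve. Run at least three times in quadruplicate; mean ± SEM.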

[2] = test system: HeLa; experiment: Antiproliferative activity against human HeLa cells assessed as reduction in cell viability after 48 hrs by CellTiter-Glo assay; assay type: functional, cell-based; procedure, shortened: as §1
[3] = test system: Ca-Ski; experiment: Antiproliferative activity against human CaSki cells assessed as reduction in cell viability after 48 hrs by CellTiter-Glo assay; assay type: functional, cell-based; procedure, shortened: as §1
[4] = test system: C-33-A; experiment: Antiproliferative activity against human C33A cells assessed as reduction in cell viability after 72 hrs by CellTiter-Glo assay; assay type: functional, cell-based; procedure, shortened: as §1
[5] = test system: Ca-Ski; experiment: Antiproliferative activity against human CaSki cells assessed as reduction in cell viability after 72 hrs by CellTiter-Glo assay; assay type: functional, cell-based; procedure, shortened: as §1
[6] = test system: HeLa; experiment: Inhibition of colony formation in human HeLa cells at 2 to 4 uM afer 1 week by crystal violet staining based assay; assay type: functional, cell-based
Procedure, shortened: (§2)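 Cells were grown in DMEM with 10% FBS, seeded at 1 × 10^3 cells/ml in six-well plates, incubated overnight, then exposed to 2 or 4 μM at 37 °C under 5% CO2 for one week. Colonies were fixed with 4% paraformaldehyde, stained with 0.5% crystal violet and photographed.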

[7] = test system: SiHa; experiment: Inhibition of colony formation in human SiHa cells at 2 to 4 uM afer 1 week by crystal violet staining based assay; assay type: functional, cell-based; procedure, shortened: as §2
[8] = test system: Ca-Ski; experiment: Inhibition of colony formation in human CaSki cells at 2 to 4 uM afer 1 week by crystal violet staining based assay; assay type: functional, cell-based; procedure, shortened: as §2
[9] = test system: C-33-A; experiment: Cell cycle arrest in human C33A cells assessed as accumulation at Sub G1 phase at 4 uM after 24 hrs by propidium iodide staining based flow cytometric analysis (reference value: 0.7%); assay type: functional
Procedure, shortened: (§3)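 Cells in DMEM/10% FBS at 37 °C, 5% CO2 were given 4 μM for 24, 48 or 72 h, with DMSO as control. After trypsinization they were fixed in chilled 70% ethanol on ice for 30 min, treated with RNase A (1 mg/mL) for 30 min at room temperature, and stained with PI (20 μg/mL). At least 10 000 events were read by flow cytometry to give sub-G1, G0/G1, S and G2/M fractions; mean ± SEM.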

[10] = test system: C-33-A; experiment: Cell cycle arrest in human C33A cells assessed as accumulation at Sub G1 phase at 4 uM after 48 hrs by propidium iodide staining based flow cytometric analysis (reference value: 0.8%); assay type: functional; procedure, shortened: as §3
[11] = test system: C-33-A; experiment: Cell cycle arrest in human C33A cells assessed as accumulation at Sub G1 phase at 4 uM after 72 hrs by propidium iodide staining based flow cytometric analysis (reference value: 0.7%); assay type: functional; procedure, shortened: as §3
[12] = test system: HeLa; experiment: Cell cycle arrest in human HeLa cells assessed as accumulation at Sub G1 phase at 4 uM after 72 hrs by propidium iodide staining based flow cytometric analysis (reference value: 3.5%); assay type: functional; procedure, shortened: as §3
[13] = test system: HeLa; experiment: Cell cycle arrest in human HeLa cells assessed as accumulation at G2/M phase at 4 uM after 72 hrs by propidium iodide staining based flow cytometric analysis (reference value: 12.6%); assay type: functional; procedure, shortened: as §3
[14] = test system: Ca-Ski; experiment: Cell cycle arrest in human CaSki cells assessed as accumulation at G2/M phase at 4 uM after 48 hrs by propidium iodide staining based flow cytometric analysis (reference value: 29.5%); assay type: functional; procedure, shortened: as §3
[15] = test system: Ca-Ski; experiment: Cell cycle arrest in human CaSki cells assessed as accumulation at G2/M phase at 4 uM after 72 hrs by propidium iodide staining based flow cytometric analysis (reference value: 15.2%); assay type: functional
[16] = test system: C-33-A; experiment: Induction of apoptosis in human C33A cells assessed as early apoptotic cells at 4 uM after 48 hrs by Annexin V-FITC/PI double staining based flow cytometric analysis (reference value: 12.9%); assay type: functional
[17] = test system: HeLa; experiment: Induction of apoptosis in human HeLa cells assessed as viable cells at 4 uM after 24 hrs by Annexin V-FITC/PI double staining based flow cytometric analysis (reference value: 85.2%); assay type: functional; conditions: read-out: Activity
[18] = test system: HeLa; experiment: Induction of apoptosis in human HeLa cells assessed as early apoptotic cells at 4 uM after 24 hrs by Annexin V-FITC/PI double staining based flow cytometric analysis (reference value: 6.3%); assay type: functional
[19] = test system: Ca-Ski; experiment: Cell cycle arrest in human CaSki cells assessed as increase in accumulation at G0/G1 phase at 4 uM incubated for 48 hrs by propidium iodide staining based flow cytometric analysis; assay type: functional; procedure, shortened: as §3
[20] = test system: SiHa; experiment: Induction of apoptosis in human SiHa cells assessed as apoptotic cells at 4 uM after 48 hrs by Annexin V-FITC/PI double staining based flow cytometric analysis (reference value: 6.4%); assay type: functional
[21] = test system: Ca-Ski; experiment: Effect on total-Rb in human CaSki cells assessed decrease in Rb protein level at 2 to 4 uM after 48 hrs by Western blot analysis; assay type: ADME, cell-based
Procedure, shortened: (§4)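 Cells were seeded at 1 × 10^6 per 100 mm dish and treated next day with 2 or 4 μM for 48 h. They were trypsinised, PBS-washed and lysed in RIPA with protease inhibitors. Equal protein was run on SDS-PAGE and transferred to PVDF. Primary antibodies were used at 1:500, with BSA 3% for blocking and antibodies for CK2α, Rb and pRb, otherwise 5% milk in TBST. HRP secondary at 1:2000, chemiluminescence detection.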

[22] = target: T1, Homeobox protein SIX1 (Homo sapiens) (UniProt Q15475); experiment: Inhibition of SIX1 in human C33A cells at 2 to 4 uM after 48 hrs by Western blot analysis; assay type: cell-based; conditions: C-33-A; procedure, shortened: as §4
T1 sequence (whole entry): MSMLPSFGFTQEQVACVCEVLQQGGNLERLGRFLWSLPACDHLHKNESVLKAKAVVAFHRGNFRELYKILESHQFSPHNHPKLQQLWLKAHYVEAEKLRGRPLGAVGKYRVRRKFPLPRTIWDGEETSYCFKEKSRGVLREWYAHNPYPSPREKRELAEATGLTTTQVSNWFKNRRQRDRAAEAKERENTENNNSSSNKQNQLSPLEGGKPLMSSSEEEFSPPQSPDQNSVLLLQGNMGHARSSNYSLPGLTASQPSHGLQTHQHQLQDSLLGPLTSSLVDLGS

[23] = target: T1, Homeobox protein SIX1 (Homo sapiens); experiment: Inhibition of SIX1 in human HeLa cells at 2 to 4 uM after 48 hrs by Western blot analysis; assay type: cell-based; procedure, shortened: as §4
[24] = target: T1, Homeobox protein SIX1 (Homo sapiens); experiment: Inhibition of SIX1 in human CaSki cells at 2 to 4 uM after 48 hrs by Western blot analysis; assay type: cell-based; conditions: Ca-Ski; procedure, shortened: as §4
[25] = target: Casein kinase II subunit alpha (Homo sapiens) (UniProt P68400); experiment: Inhibition of CK2alpha in human HeLa cells at 2 to 4 uM after 48 hrs by Western blot analysis; assay type: cell-based; procedure, shortened: as §4
[26] = target: Casein kinase II subunit alpha (Homo sapiens) (UniProt P68400); experiment: Inhibition of CK2alpha in human SiHa cells at 2 to 4 uM after 48 hrs by Western blot analysis; assay type: cell-based; procedure, shortened: as §4
[27] = target: Casein kinase II subunit alpha (Homo sapiens) (UniProt P68400); experiment: Inhibition of CK2alpha in human CaSki cells at 2 to 4 uM after 48 hrs by Western blot analysis; assay type: cell-based; conditions: Ca-Ski; procedure, shortened: as §4

Chain of Casein kinase II subunit alpha (Homo sapiens) (P68400 whole entry, looked up): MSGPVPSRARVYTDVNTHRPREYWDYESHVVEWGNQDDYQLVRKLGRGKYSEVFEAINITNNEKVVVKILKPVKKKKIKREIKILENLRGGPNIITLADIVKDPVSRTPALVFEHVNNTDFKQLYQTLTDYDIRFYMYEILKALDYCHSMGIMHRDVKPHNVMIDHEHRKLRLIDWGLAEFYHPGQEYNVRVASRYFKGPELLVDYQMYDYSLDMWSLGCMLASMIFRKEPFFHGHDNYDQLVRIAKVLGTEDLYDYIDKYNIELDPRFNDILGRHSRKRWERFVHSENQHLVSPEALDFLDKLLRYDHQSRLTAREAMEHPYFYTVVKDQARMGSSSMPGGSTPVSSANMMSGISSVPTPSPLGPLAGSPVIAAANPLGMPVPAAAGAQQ

With `O[C@]12C=C(c3nccc4c3[nH]c3ccccc34)[C@@H]3CCN(CCCC/C=C\CC1)C[C@@]31C[C@@H]3/C=C\CCCCN3[C@H]12` [MANZAMINE A] the IC50 [1] was 19.9 µM, the IC50 [2] was 4 µM and the IC50 [3] was 19.9 µM. For the same molecule, the IC50 [4] was 1.6 µM, the IC50 [5] was 9.4 µM and the inhibition [6] was “Active”. The inhibition [7] was “Active”, the inhibition [8] was “Active” and the Activity [9] was 1.8%. The Activity [10] was 19.2%, the Activity [11] was 31.3% and the Activity [12] was 24.3%. The Activity [13] was 16.2%, the Activity [14] was 10.1% and the Activity [15] was 10.2%. It also gave an Activity [16] of 9.7%, a viability at 4 µM [17] of 81.7% and an Activity [18] of 10.5%. For the same molecule, the “fold change (FC)” value [19] was 1.5, the Activity [20] was 33.6% and the Activity [21] was “Toxic”. For the same molecule, the inhibition [22] was “Active”, the inhibition [23] was “Active” and the inhibition [24] was “Active”. The inhibition [25] was “Active”, the inhibition [26] was “Active” and the inhibition [27] was “Active”.
